Results: ChEMBL document CHEMBL2176925, “Novel ¹⁸F-labeled benzoxazole derivatives as potential positron emission tomography probes for imaging of cerebral β-amyloid plaques in Alzheimer's disease” (J Med Chem, 2012)

Key:
Intestine [1] = test: Drug uptake in ddY mouse intestine at 370 kBq/100 ul, iv at 2 mins by gamma-counting analysis; type: ADME, organism-based; settings: in vivo
Summary of the method: (§1)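 Normal male ddY mice (5 weeks, 20−22 g, n = 5) received 370 kBq of tracer in 100 μL saline with 5% EtOH via tail vein. Mice were sacrificed at set times after injection, and organs were excised, weighed and γ-counted against diluted injectate aliquots. Values are %ID per gram, except stomach and intestine as %ID per organ, given as mean ± SD of 5 mice.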

Brain [2] = test: Drug uptake in ddY mouse brain at 370 kBq/100 ul, iv at 30 mins by gamma-counting analysis; type: ADME, organism-based; settings: in vivo, 0.5 h; summary of the method: as §1
Bone [3] = test: Drug uptake in ddY mouse bone at 370 kBq/100 ul, iv at 10 mins by gamma-counting analysis; type: ADME, organism-based, Bone element; settings: in vivo; summary of the method: as §1
Lung [4] = test: Drug uptake in ddY mouse lung at 370 kBq/100 ul, iv at 10 mins by gamma-counting analysis; type: ADME, organism-based; settings: in vivo; summary of the method: as §1
Heart [5] = test: Drug uptake in ddY mouse heart at 370 kBq/100 ul, iv at 30 mins by gamma-counting analysis; type: ADME, organism-based; settings: in vivo, 0.5 h; summary of the method: as §1
Brain [6] = test: Drug uptake in wild type C57BL6 mouse brain at 40.7 MBq, iv after 30 mins by autoradiographic analysis; type: ADME, organism-based; settings: in vivo, 0.5 h
Summary of the method: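 Wild-type C57BL6 mice (18 months) received 40.7 MBq tracer iv via the femoral vein in 100 μL saline with 5% EtOH. Decapitated at 30 min, and brains frozen in powdered dry ice. 20 μm sections exposed to an imaging plate for 8 h, then the same sections stained with thioflavin-S.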

Brain [7] = test: Drug uptake in wild type C57BL6 mouse brain at 370 kBq/100 ul after 1 hr by autoradiographic analysis; type: ADME, tissue-based; settings: in vitro
Summary of the method: (§2)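 Paraffin sections of brain were used: C57BL6 mice (wild-type, 12 months), human AD (person) and normal human. Sections were deparaffinized through xylene and graded ethanol, then equilibrated 30 min in PBS (0.2 M, pH 7.4). Incubated 1 h at room temperature with tracer, 370 kBq/100 μL, washed 1 min in 50% ethanol and rinsed with water. Imaging plate exposed overnight. Plaques confirmed by thioflavin-S or anti-Aβ1-42 monoclonal immunostaining.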

Intestine [8] = test: Drug uptake in ddY mouse intestine at 370 kBq/100 ul, iv at 60 mins by gamma-counting analysis; type: ADME, organism-based; settings: in vivo, 1 h; summary of the method: as §1
Intestine [9] = test: Drug uptake in ddY mouse intestine at 370 kBq/100 ul, iv at 10 mins by gamma-counting analysis; type: ADME, organism-based; settings: in vivo; summary of the method: as §1
Bone [10] = test: Drug uptake in ddY mouse bone at 370 kBq/100 ul, iv at 60 mins by gamma-counting analysis; type: ADME, organism-based, Bone element; settings: in vivo, 1 h; summary of the method: as §1
Blood [11] = test: Drug uptake in ddY mouse blood at 370 kBq/100 ul, iv at 2 mins by gamma-counting analysis; type: ADME, organism-based; settings: in vivo; summary of the method: as §1
Heart [12] = test: Drug uptake in ddY mouse heart at 370 kBq/100 ul, iv at 60 mins by gamma-counting analysis; type: ADME, organism-based; settings: in vivo, 1 h; summary of the method: as §1
Brain [13] = test: Drug uptake in ddY mouse brain at 370 kBq/100 ul, iv at 2 mins by gamma-counting analysis; type: ADME, organism-based; settings: in vivo; summary of the method: as §1
Bone [14] = test: Drug uptake in ddY mouse bone at 370 kBq/100 ul, iv at 2 mins by gamma-counting analysis; type: ADME, organism-based, Bone element; settings: in vivo; summary of the method: as §1
Blood [15] = test: Drug uptake in ddY mouse blood at 370 kBq/100 ul, iv at 30 mins by gamma-counting analysis; type: ADME, organism-based; settings: in vivo, 0.5 h; summary of the method: as §1
Lung [16] = test: Drug uptake in ddY mouse lung at 370 kBq/100 ul, iv at 2 mins by gamma-counting analysis; type: ADME, organism-based; settings: in vivo; summary of the method: as §1
Stomach [17] = test: Drug uptake in ddY mouse stomach assessed per organ at 370 kBq/100 ul, iv at 30 mins by gamma-counting analysis; type: ADME, organism-based; settings: in vivo, 0.5 h
Summary of the method: (§3)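 Male ddY mice (5 weeks, 20−22 g, n = 5) received tracer in saline with 5% EtOH, 370 kBq/100 μL, by tail vein. Killed at set times after dosing. Stomach removed, weighed and γ-counted against diluted aliquots of the injected dose. Reported as % injected dose per organ, mean ± SD of 5 mice.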

Spleen [18] = test: Drug uptake in ddY mouse spleen at 370 kBq/100 ul, iv at 10 mins by gamma-counting analysis; type: ADME, organism-based; settings: in vivo; summary of the method: as §1
Kidney [19] = test: Drug uptake in ddY mouse kidney at 370 kBq/100 ul, iv at 30 mins by gamma-counting analysis; type: ADME, organism-based; settings: in vivo, 0.5 h; summary of the method: as §1
Brain [20] = test: Drug uptake in ddY mouse brain at 370 kBq/100 ul, iv at 10 mins by gamma-counting analysis; type: ADME, organism-based; settings: in vivo; summary of the method: as §1
Heart [21] = test: Drug uptake in ddY mouse heart at 370 kBq/100 ul, iv at 2 mins by gamma-counting analysis; type: ADME, organism-based; settings: in vivo; summary of the method: as §1
Brain [22] = test: Ratio of drug uptake in brain at 2 mins to drug uptake in brain at 60 mins in ddY mouse at 370 kBq/100 ul, iv; type: ADME, organism-based; settings: in vivo
Summary of the method: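 Tail-vein injection of 370 kBq/100 μL (saline, 5% EtOH) into male ddY mice (5 weeks, 20−22 g, n = 5). Brain excised at 2 and 60 min, weighed and γ-counted against diluted injectate. Uptake is %ID/g, and the ratio is brain at 2 min divided by brain at 60 min.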

Brain [23] = test: Drug uptake in healthy human brain at 370 kBq/100 ul after 1 hr by immunohistochemical staining method; type: ADME, tissue-based; summary of the method: as §2
Stomach [24] = test: Drug uptake in ddY mouse stomach assessed per organ at 370 kBq/100 ul, iv at 60 mins by gamma-counting analysis; type: ADME, organism-based; settings: in vivo, 1 h; summary of the method: as §3
Liver [25] = test: Drug uptake in ddY mouse liver at 370 kBq/100 ul, iv at 30 mins by gamma-counting analysis; type: ADME, organism-based; settings: in vivo, 0.5 h; summary of the method: as §1
Bone [26] = test: Drug uptake in ddY mouse bone at 370 kBq/100 ul, iv at 30 mins by gamma-counting analysis; type: ADME, organism-based, Bone element; settings: in vivo, 0.5 h; summary of the method: as §1
Brain [27] = test: Drug uptake in ddY mouse brain at 370 kBq/100 ul, iv at 60 mins by gamma-counting analysis; type: ADME, organism-based; settings: in vivo, 1 h; summary of the method: as §1
Brain [28] = test: Drug uptake in healthy human brain at 370 kBq/100 ul after 1 hr by autoradiographic analysis; type: ADME, tissue-based; summary of the method: as §2
Liver [29] = test: Drug uptake in ddY mouse liver at 370 kBq/100 ul, iv at 60 mins by gamma-counting analysis; type: ADME, organism-based; settings: in vivo, 1 h; summary of the method: as §1
Lung [30] = test: Drug uptake in ddY mouse lung at 370 kBq/100 ul, iv at 60 mins by gamma-counting analysis; type: ADME, organism-based; settings: in vivo, 1 h; summary of the method: as §1
Liver [31] = test: Drug uptake in ddY mouse liver at 370 kBq/100 ul, iv at 10 mins by gamma-counting analysis; type: ADME, organism-based; settings: in vivo; summary of the method: as §1
Spleen [32] = test: Drug uptake in ddY mouse spleen at 370 kBq/100 ul, iv at 30 mins by gamma-counting analysis; type: ADME, organism-based; settings: in vivo, 0.5 h; summary of the method: as §1
Spleen [33] = test: Drug uptake in ddY mouse spleen at 370 kBq/100 ul, iv at 2 mins by gamma-counting analysis; type: ADME, organism-based; settings: in vivo; summary of the method: as §1
Kidney [34] = test: Drug uptake in ddY mouse kidney at 370 kBq/100 ul, iv at 10 mins by gamma-counting analysis; type: ADME, organism-based; settings: in vivo; summary of the method: as §1
Stomach [35] = test: Drug uptake in ddY mouse stomach assessed per organ at 370 kBq/100 ul, iv at 10 mins by gamma-counting analysis; type: ADME, organism-based; settings: in vivo; summary of the method: as §1
Liver [36] = test: Drug uptake in ddY mouse liver at 370 kBq/100 ul, iv at 2 mins by gamma-counting analysis; type: ADME, organism-based; settings: in vivo; summary of the method: as §1

Row | SMILES | Drug uptake (Intestine [1]) [% ID/g] | Drug uptake (Brain [2]) [% ID/g] | Drug uptake (Bone [3]) [% ID/g] | Drug uptake (Lung [4]) [% ID/g] | Drug uptake (Heart [5]) [% ID/g] | Drug uptake (Brain [6]) | Drug uptake (Brain [7]) | Drug uptake (Intestine [8]) [% ID/g] | Drug uptake (Intestine [9]) [% ID/g] | Drug uptake (Bone [10]) [% ID/g] | Drug uptake (Blood [11]) [% ID/g] | Drug uptake (Heart [12]) [% ID/g] | Drug uptake (Brain [13]) [% ID/g] | Drug uptake (Bone [14]) [% ID/g] | Drug uptake (Blood [15]) [% ID/g] | Drug uptake (Lung [16]) [% ID/g] | Drug uptake (Stomach [17]) [%ID] | Drug uptake (Spleen [18]) [% ID/g] | Drug uptake (Kidney [19]) [% ID/g] | Drug uptake (Brain [20]) [% ID/g] | other results
1 | CNc1ccc(-c2nc3cc(OCCOCCOCC[18F])ccc3o2)cc1 | 11.33 | 4.07 | 2.32 | 5.64 | 4.84 | Not Active | Not Active | 23.91 | 25 | 5.78 | 4.76 | 4.32 | 8.12 | 3.17 | 4.67 | 8.18 | 1.85 | 4.22 | 6.84 | 4.41 | Drug uptake (Heart [21]): 8.57 % ID/g; Ratio (Brain [22]): 2.67; Drug uptake (Brain [23]): Not Active; Drug uptake (Stomach [24]): 1.87 %ID; Drug uptake (Liver [25]): 19.31 % ID/g; Drug uptake (Bone [26]): 3.74 % ID/g; Drug uptake (Brain [27]): 3.04 % ID/g; Drug uptake (Brain [28]): Not Active; Drug uptake (Liver [29]): 13.06 % ID/g; Drug uptake (Lung [30]): 5.22 % ID/g; Drug uptake (Liver [31]): 23.15 % ID/g; Drug uptake (Spleen [32]): 3.92 % ID/g; Drug uptake (Spleen [33]): 3.9 % ID/g; Drug uptake (Kidney [34]): 8.45 % ID/g; Drug uptake (Stomach [35]): 2.36 %ID; Drug uptake (Liver [36]): 20.28 % ID/g
2 | CN(C)c1ccc(-c2nc3cc(OCCOCCOCC[18F])ccc3o2)cc1 | 4.8 | 2.5 | 1.07 | 3.64 | 3.14 | Not Active | Not Active | 15.82 | 15.7 | 3.45 | 3.24 | 3.13 | 5.29 | 1.18 | 2.84 | 5.18 | 1.51 | 2.88 | 4.08 | 3.37 | Drug uptake (Heart [21]): 5.55 % ID/g; Ratio (Brain [22]): 2.5; Drug uptake (Brain [23]): Not Active; Drug uptake (Stomach [24]): 1.41 %ID; Drug uptake (Liver [25]): 9.2 % ID/g; Drug uptake (Bone [26]): 1.96 % ID/g; Drug uptake (Brain [27]): 2.12 % ID/g; Drug uptake (Brain [28]): Not Active; Drug uptake (Liver [29]): 6.92 % ID/g; Drug uptake (Lung [30]): 3.22 % ID/g; Drug uptake (Liver [31]): 11.36 % ID/g; Drug uptake (Spleen [32]): 2.53 % ID/g; Drug uptake (Spleen [33]): 3.6 % ID/g; Drug uptake (Kidney [34]): 5.18 % ID/g; Drug uptake (Stomach [35]): 1.37 %ID; Drug uptake (Liver [36]): 13.04 % ID/g
